From ChEMBL document CHEMBL1649418, “Pyrimidine derivatives as potent and selective A3 adenosine receptor antagonists” (J Med Chem, 2011)

What was measured:
Type in all cases: cell-based
Adenosine receptor A1 = biological target: T1, Adenosine receptor A1 (Homo sapiens, UniProt P30542); assay: Displacement of [3H]DPCPX from human adenosine A1 receptor expressed in CHO cells by liquid scintillation counting
T1 sequence (P30542 whole entry): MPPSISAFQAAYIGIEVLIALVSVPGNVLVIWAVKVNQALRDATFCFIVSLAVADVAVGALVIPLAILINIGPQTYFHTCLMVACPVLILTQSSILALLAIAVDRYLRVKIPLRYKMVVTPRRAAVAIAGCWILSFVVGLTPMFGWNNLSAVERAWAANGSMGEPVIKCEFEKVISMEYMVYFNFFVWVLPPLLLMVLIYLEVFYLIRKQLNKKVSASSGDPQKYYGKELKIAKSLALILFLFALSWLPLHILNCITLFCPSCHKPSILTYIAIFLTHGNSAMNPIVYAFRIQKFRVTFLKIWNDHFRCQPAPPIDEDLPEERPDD
In short: (§1)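 Transfected CHO cell membranes (15 μg) were incubated with [3H]DPCPX at 25 °C for 60 min, with six test concentrations from 0.1 nM to 1 μM. Nonspecific binding was defined with 10 μM R-PIA. Filters were washed four times with ice-cold buffer before scintillation counting. Ki (Cheng–Prusoff) is mean ± SEM, n=3; % displacement at 0.1 μM is n=2.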

Adenosine receptor A2a [1] = biological target: T2, Adenosine receptor A2a (Homo sapiens, UniProt P29274); assay: Displacement of [3H][…] from human adenosine A2A receptor expressed in human HeLa cells by liquid scintillation counting
T2 sequence (P29274 whole entry): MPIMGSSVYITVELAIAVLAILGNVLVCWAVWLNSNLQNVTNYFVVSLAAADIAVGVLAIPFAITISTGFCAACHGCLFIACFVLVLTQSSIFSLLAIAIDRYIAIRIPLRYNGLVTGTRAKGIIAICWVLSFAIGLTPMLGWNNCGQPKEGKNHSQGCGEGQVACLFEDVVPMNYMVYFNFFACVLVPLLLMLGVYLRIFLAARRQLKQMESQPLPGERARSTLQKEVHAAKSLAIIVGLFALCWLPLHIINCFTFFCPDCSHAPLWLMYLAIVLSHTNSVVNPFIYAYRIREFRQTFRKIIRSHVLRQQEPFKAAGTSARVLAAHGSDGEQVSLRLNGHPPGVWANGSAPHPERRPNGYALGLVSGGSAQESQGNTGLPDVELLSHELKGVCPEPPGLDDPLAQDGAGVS
In short: (§2)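 Nonspecific binding was defined with 50 μM NECA. Filters were washed four times with ice-cold buffer, then counted by scintillation. Ki (Cheng–Prusoff) is mean ± SEM, n=3; % displacement at 0.1 μM is n=2.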

[2] = biological target: T3, Adenosine receptor A2b (Homo sapiens) (UniProt P29275); assay: Displacement of [3H]DPCPX from human adenosine A2B receptor expressed in HEK293 cells at 0.1 uM by liquid scintillation counting
T3 sequence (whole entry): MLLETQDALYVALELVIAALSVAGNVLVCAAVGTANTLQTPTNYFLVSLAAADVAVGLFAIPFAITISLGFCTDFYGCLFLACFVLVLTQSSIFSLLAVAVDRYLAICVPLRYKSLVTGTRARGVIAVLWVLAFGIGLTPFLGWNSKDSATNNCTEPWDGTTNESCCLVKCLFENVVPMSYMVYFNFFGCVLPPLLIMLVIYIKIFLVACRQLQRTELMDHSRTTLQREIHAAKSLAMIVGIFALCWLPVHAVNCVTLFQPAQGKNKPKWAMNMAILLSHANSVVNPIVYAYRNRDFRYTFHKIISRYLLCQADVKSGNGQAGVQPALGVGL
In short: (§3)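 HEK-293 membranes (18 μg) were incubated with [3H]DPCPX (35 nM) at 25 °C for 30 min, with six concentrations from 0.1 nM to 1 μM. Nonspecific binding was defined with 400 μM NECA. Filters were washed six times with ice-cold buffer and counted by scintillation. Ki (Cheng–Prusoff) is mean ± SEM, n=3; % displacement at 0.1 μM is n=2.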

Adenosine receptor A3 = biological target: T4, Adenosine receptor A3 (Homo sapiens, UniProt P0DMS8); assay: Displacement of [3H]NECA from human adenosine A3 receptor expressed in human HeLa cells by liquid scintillation counting; details: read-out: Ki
T4 sequence (P0DMS8 whole entry): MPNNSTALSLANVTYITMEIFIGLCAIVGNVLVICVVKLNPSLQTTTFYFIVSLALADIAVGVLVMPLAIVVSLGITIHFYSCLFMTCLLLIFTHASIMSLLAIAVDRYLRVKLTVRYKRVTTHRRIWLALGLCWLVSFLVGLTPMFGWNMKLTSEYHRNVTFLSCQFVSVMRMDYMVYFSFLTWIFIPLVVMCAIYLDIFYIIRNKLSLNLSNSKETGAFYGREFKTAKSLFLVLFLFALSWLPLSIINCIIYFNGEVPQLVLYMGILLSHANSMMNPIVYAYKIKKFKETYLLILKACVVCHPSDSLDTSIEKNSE
In short: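 HeLa membranes (90 μg) carrying hA3AR were incubated with [3H]NECA (30 nM) at 25 °C for 180 min, with six concentrations from 0.1 nM to 1 μM. Nonspecific binding was defined with 100 μM R-PIA. Filters were washed six times and counted by scintillation.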

Adenosine receptor A2b = biological target: T5, Adenosine receptor A2b (Homo sapiens, UniProt P29275); assay: Displacement of [3H]DPCPX from human adenosine A2B receptor expressed in HEK293 cells by liquid scintillation counting; in short: as §3
T5 sequence (P29275 whole entry): T3 sequence (whole entry)

[3] = biological target: T6, Adenosine receptor A3 (Homo sapiens) (UniProt P0DMS8); assay: Displacement of [3H]NECA from human adenosine A3 receptor expressed in human HeLa cells at 0.1 uM by liquid scintillation counting
T6 sequence (whole entry): T4 sequence (P0DMS8 whole entry)
In short: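 HeLa membranes (90 μg) carrying hA3AR were incubated with [3H]NECA (30 nM) at 25 °C for 180 min, with six concentrations from 0.1 nM to 1 μM. Nonspecific binding was defined with 100 μM R-PIA. Filters were washed six times and counted by scintillation. Ki (Cheng–Prusoff) is mean ± SEM, n=3; % displacement at 0.1 μM is n=2.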

Adenosine receptor A2a [4] = biological target: T2, Adenosine receptor A2a; assay: Displacement of [3H][…] from human adenosine A2A receptor expressed in human HeLa cells at 0.1 uM by liquid scintillation counting; in short: as §2
[5] = biological target: T7, Adenosine receptor A1 (Homo sapiens) (UniProt P30542); assay: Displacement of [3H]DPCPX from human adenosine A1 receptor expressed in CHO cells at 0.1 uM by liquid scintillation counting; in short: as §1
T7 sequence (whole entry): T1 sequence (P30542 whole entry)

Row | SMILES | Ki (Adenosine receptor A1) | Ki (Adenosine receptor A2a [1]) | inhibition [2] | Ki (Adenosine receptor A3) | Ki (Adenosine receptor A2b) | inhibition [3] | inhibition (Adenosine receptor A2a [4]) | inhibition [5]
1 | CCCC(=O)Nc1cc(-c2ccccc2)nc(-c2ccccc2)n1 | 19.5 nM | 103 nM | 1% | 171 nM |  |  |  | 
2 | CCC(=O)Nc1cc(-c2ccc(F)cc2)nc(-c2ccc(F)cc2)n1 | 83.9 nM | 429 nM | 1% | 12.1 nM |  |  |  | 
3 | CCC(=O)Nc1cc(-c2ccccc2)nc(-c2ccccc2)n1 | 22.3 nM | 84.5 nM |  | 45.5 nM | 76.6 nM |  |  | 
4 | CCCC(=O)Nc1nc(-c2ccccc2F)cc(-c2ccccc2F)n1 | 23.5 nM | 647 nM | 6% |  |  | 15% |  | 
5 | CCC(=O)Nc1cc(-c2ccsc2)nc(-c2ccsc2)n1 | 39.4 nM | 63.5 nM |  | 64.2 nM | 165 nM |  |  | 
6 | CCCC(=O)Nc1cc(-c2ccc(F)cc2)nc(-c2ccc(F)cc2)n1 | 82.3 nM | 1830 nM | 2% | 34.8 nM |  |  |  | 
7 | CCC(=O)Nc1cc(-c2ccccc2F)nc(-c2ccccc2F)n1 | 31.6 nM | 103 nM | 16% | 160 nM |  |  |  | 
8 | CC(=O)Nc1cc(-c2ccccc2)nc(-c2ccccc2)n1 | 31.2 nM | 255 nM | 19% | 12.1 nM |  |  |  | 
9 | CCCC(=O)Nc1nc(-c2ccsc2)cc(-c2ccsc2)n1 | 85.7 nM | 4570 nM | 12% |  |  | 2% |  | 
10 | CCCC(=O)Nc1nc(-c2cccs2)cc(-c2cccs2)n1 | 255 nM | 201 nM | 3% |  |  | 24% |  | 
11 | CCCC(=O)Nc1nc(-c2ccc(C)cc2)cc(-c2ccc(C)cc2)n1 | 3760 nM |  | 10% | 131 nM |  |  | 2% | 
12 | CCCC(=O)Nc1cc(-c2ccoc2)nc(-c2ccoc2)n1 | 65.1 nM | 544 nM | 1% |  |  | 3% |  | 
13 | CCCC(=O)Nc1cc(-c2ccsc2)nc(-c2ccsc2)n1 | 65.1 nM |  | 21% |  |  | 11% | 23% | 
14 | CCCC(=O)Nc1nc(-c2ccc3c(c2)OCO3)cc(-c2ccc3c(c2)OCO3)n1 | 678 nM |  | 1% | 751 nM |  |  | 8% | 
15 | CCC(=O)Nc1cc(-c2cccs2)nc(-c2cccs2)n1 | 32.9 nM | 114 nM | 17% | 21.8 nM |  |  |  | 
16 | CC(=O)Nc1cc(-c2ccc(F)cc2)nc(-c2ccc(F)cc2)n1 |  | 1330 nM | 1% | 16.7 nM |  |  |  | 15%

Row | SMILES | Ki (Adenosine receptor A1) | Ki (Adenosine receptor A2a [1]) | inhibition [2] | Ki (Adenosine receptor A3) | Ki (Adenosine receptor A2b) | inhibition [3] | inhibition (Adenosine receptor A2a [4]) | inhibition [5]
17 | CCC(=O)Nc1nc(-c2ccc3c(c2)OCO3)cc(-c2ccc3c(c2)OCO3)n1 | 535 nM |  | 1% | 127 nM |  |  | 16% | 
18 | CC(=O)Nc1cc(-c2ccccc2F)nc(-c2ccccc2F)n1 |  | 73.8 nM | 21% | 18.1 nM |  |  |  | 17%
19 | CC(=O)Nc1cc(-c2cccs2)nc(-c2cccs2)n1 |  | 24.6 nM | 23% | 8 nM |  |  |  | 19%
20 | CC(=O)Nc1cc(-c2ccoc2)nc(-c2ccoc2)n1 |  | 74 nM |  | 10.1 nM | 302 nM |  |  | 1%
21 | CC(=O)Nc1nc(-c2ccccc2F)cc(-c2ccccc2F)n1 |  |  | 10% |  |  | 15% | 12% | 8%
22 | CCCC(=O)Nc1cc(-c2ccc3c(c2)OCO3)nc(-c2ccc3c(c2)OCO3)n1 | 9.7 nM |  | 16% | 59 nM |  |  | 22% | 
23 | CCC(=O)Nc1cc(-c2ccccc2OC)nc(-c2ccccc2OC)n1 | 113 nM |  | 7% | 23.2 nM |  |  | 22% | 
24 | CCCC(=O)Nc1nc(-c2ccc(SC)cc2)cc(-c2ccc(SC)cc2)n1 |  |  | 2% |  |  | 3% | 7% | 3%
25 | CC(=O)Nc1cc(-c2ccc3c(c2)OCO3)nc(-c2ccc3c(c2)OCO3)n1 | 17.7 nM | 3350 nM | 2% | 3.3 nM |  |  |  | 
26 | CC(=O)Nc1cc(-c2ccsc2)nc(-c2ccsc2)n1 |  | 39.8 nM | 16% | 20.2 nM |  |  |  | 13%
27 | CCCC(=O)Nc1cc(-c2cccs2)nc(-c2cccs2)n1 | 33.3 nM | 153 nM | 8% | 23 nM |  |  |  | 
28 | CCCC(=O)Nc1cc(-c2ccccc2F)nc(-c2ccccc2F)n1 | 18.7 nM | 142 nM | 9% | 135 nM |  |  |  | 
29 | CCC(=O)Nc1cc(-c2ccc(C)cc2)nc(-c2ccc(C)cc2)n1 | 36.9 nM |  | 2% | 18.3 nM |  |  | 1% | 
30 | CCCC(=O)Nc1cc(-c2ccccc2OC)nc(-c2ccccc2OC)n1 | 41.3 nM |  | 3% | 110 nM |  |  | 14% | 
31 | CCCC(=O)Nc1nc(-c2ccccc2OC)cc(-c2ccccc2OC)n1 |  |  | 1% |  |  | 18% | 11% | 13%
